Experimental data from different studies.
Organism: Trypanosoma brucei
Read-out: parasite growth

| SMILES | technique | strain | tested at | time | setting | endpoint | result |
| --- | --- | --- | --- | --- | --- | --- | --- |
| Nc1nc(N)nc(Nc2ccc([As]3SCC(CO)S3)cc2)n1 (centres unmarked) | – | RHODESIENSE STIB900 | – | – | – | IC50 | 7 nM |
| Cc1nn(C)c(C)c1NS(=O)(=O)c1c(Cl)cc(-c2ccnc(N3CCNCC3)c2)cc1Cl | – | RHODESIENSE | – | – | – | EC50 | 0.6 nM |
| COC(=O)C1CCN(C(=O)c2ccc(NCc3cnc4nc(N)nc(N)c4n3)cc2)CC1 | resazurin | – | 10 µM | 72 h | – | inhibition | 16% |
| c1ccc(CCCN2CCN(CCOC(c3ccccc3)c3ccccc3)CC2)cc1 | – | – | – | – | blood stage | EC50 | 9300 nM |
| O=C(O)c1ccccc1-c1ccccc1C(=O)Nc1cc2c3ccccc3ccc2c2ccccc12 | resazurin | – | – | 72 h | – | EC50 | 24400 nM |
| COC(=O)C1CCN(C(=O)c2ccc(N(C)Cc3cnc4nc(N)nc(N)c4n3)cc2)CC1 | resazurin | – | 10 µM | 72 h | – | inhibition | 26% |
| O=C(O)c1ccccc1-c1ccccc1C(=O)Nc1ccc2c(c1)oc(=O)c1ccccc12 | resazurin | – | – | 72 h | – | EC50 | > 50000 nM |
| CNC1CC(c2ccc(Cl)c(Cl)c2)c2ccccc21 (centres unmarked) | – | – | – | – | blood stage | EC50 | 1970 nM |
